Experimental data: ChEMBL document CHEMBL1134812, “Benzamide bioisosteres incorporating dihydroheteroazole substructures: EPC synthesis and SAR leading to a selective dopamine D4 receptor partial agonist (FAUC 179)” (Bioorg Med Chem Lett, 2001)

Tests used:
D(1A) dopamine receptor = D(1A) dopamine receptor (Bos taurus, UniProt Q95136); assay: In vitro for its ability to displace [3H]- SCH 23390 from Dopamine receptor D1 in bovine striatal membrane […]; type: cell-based, Striatum
How it was run: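 D1 affinity was measured with bovine striatal membrane preparations and the D1-selective antagonist [3H]SCH 23390 as radioligand. Ki values were determined.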

D(2) dopamine receptor [1] = target: T1, D(2) dopamine receptor (Homo sapiens, UniProt P14416); assay: In vitro for its ability to displace [3H]- spiperone from cloned human dopamine D2 short receptor expressed in CHO cells; type: cell-based
T1 sequence (P14416 whole entry): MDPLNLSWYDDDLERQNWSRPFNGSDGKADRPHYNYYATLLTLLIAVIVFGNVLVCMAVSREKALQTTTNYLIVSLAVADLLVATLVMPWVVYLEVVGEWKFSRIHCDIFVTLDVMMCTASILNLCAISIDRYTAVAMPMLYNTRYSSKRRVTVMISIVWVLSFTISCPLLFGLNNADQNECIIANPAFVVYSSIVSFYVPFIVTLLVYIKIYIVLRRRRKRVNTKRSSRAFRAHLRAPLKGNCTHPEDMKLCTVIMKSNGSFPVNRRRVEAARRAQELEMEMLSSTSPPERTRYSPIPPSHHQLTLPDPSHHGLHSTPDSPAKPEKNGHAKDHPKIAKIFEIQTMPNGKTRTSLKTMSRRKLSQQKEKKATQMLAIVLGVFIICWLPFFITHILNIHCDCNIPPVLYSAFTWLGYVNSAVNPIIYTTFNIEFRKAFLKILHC
How it was run: (§1)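 [3H]Spiperone displacement from cloned human dopamine receptors stably expressed in CHO cells: D2long, D2short, D3 and D4.4 (the D4 line used the D4.4 variant). Ki values were determined.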

D(3) dopamine receptor = D(3) dopamine receptor (Homo sapiens, UniProt P35462); assay: Displacement of [3H]spiperone from human Dopamine receptor D3 expressed in CHO cells; type: cell-based; how it was run: as §1
D(3) dopamine receptor, sequence (P35462 whole entry): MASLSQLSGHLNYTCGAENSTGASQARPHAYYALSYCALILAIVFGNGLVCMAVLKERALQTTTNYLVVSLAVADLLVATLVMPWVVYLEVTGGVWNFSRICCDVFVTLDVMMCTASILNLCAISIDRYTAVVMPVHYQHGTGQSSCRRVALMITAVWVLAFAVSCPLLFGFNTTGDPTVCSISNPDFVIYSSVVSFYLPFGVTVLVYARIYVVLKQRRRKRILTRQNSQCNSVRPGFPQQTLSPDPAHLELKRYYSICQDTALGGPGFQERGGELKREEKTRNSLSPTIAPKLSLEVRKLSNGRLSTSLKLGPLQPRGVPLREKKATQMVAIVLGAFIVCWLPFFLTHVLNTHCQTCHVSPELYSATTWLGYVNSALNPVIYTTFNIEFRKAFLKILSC

D(2) dopamine receptor [2] = target: T1, D(2) dopamine receptor; assay: In vitro for its ability to displace [3H]- spiperone from cloned human dopamine D2 long receptor expressed in CHO cells; type: cell-based; how it was run: as §1
D(4) dopamine receptor = target: T2, D(4) dopamine receptor (Homo sapiens, UniProt P21917); assay: In vitro for its ability to displace [3H]- spiperone from cloned human Dopamine receptor D4 expressed in CHO cells; type: cell-based; how it was run: as §1
T2 sequence (P21917 whole entry): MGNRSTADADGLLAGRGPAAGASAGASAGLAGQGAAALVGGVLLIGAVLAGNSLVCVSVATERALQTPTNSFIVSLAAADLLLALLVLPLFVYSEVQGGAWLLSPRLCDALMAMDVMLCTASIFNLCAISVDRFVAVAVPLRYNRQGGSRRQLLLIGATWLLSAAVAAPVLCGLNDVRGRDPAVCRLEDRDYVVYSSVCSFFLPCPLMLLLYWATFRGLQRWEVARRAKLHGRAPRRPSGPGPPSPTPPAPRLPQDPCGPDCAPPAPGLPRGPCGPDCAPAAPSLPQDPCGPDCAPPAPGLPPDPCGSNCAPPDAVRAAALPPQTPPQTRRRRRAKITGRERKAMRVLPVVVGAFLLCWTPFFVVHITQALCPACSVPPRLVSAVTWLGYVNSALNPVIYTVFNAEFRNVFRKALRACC

D(2) dopamine receptor [3] = target: T1, D(2) dopamine receptor; assay: In vitro for its ability to displace [3H]- spiperone from cloned human Dopamine receptor D2L expressed in CHO cells; type: cell-based; how it was run: as §1
[4] = In vitro for its ability to displace [3H]- ketanserin from 5-hydroxytryptamine 2 receptor in porcine brain homogenate; type: tissue-based
How it was run: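 5-HT2 binding was measured in porcine brain homogenates by displacement of [3H]ketanserine. Ki values were determined.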

D(1A) dopamine receptor, sequence (Q95136 whole entry): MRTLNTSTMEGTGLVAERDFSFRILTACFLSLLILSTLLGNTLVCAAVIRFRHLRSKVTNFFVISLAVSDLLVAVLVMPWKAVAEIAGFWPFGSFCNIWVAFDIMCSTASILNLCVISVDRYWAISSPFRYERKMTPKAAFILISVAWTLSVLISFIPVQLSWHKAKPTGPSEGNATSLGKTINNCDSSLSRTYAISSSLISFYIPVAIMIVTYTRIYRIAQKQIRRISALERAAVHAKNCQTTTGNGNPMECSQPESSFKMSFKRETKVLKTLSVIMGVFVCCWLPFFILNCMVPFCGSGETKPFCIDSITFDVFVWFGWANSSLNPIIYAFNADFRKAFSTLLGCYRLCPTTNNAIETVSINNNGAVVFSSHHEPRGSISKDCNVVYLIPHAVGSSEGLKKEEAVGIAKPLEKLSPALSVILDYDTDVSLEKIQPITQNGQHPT

SMILES | Ki (D(1A) dopamine receptor) [nM] | Ki (D(2) dopamine receptor [1]) [nM] | Ki (D(3) dopamine receptor) [nM] | Ki (D(2) dopamine receptor [2]) [nM] | Ki (D(4) dopamine receptor) [nM] | Ki (D(2) dopamine receptor [3]) [nM] | Ki [4] [nM] | Ki (D(3) dopamine receptor; cho) [nM]
COc1ccc(Br)cc1C1=N[C@@H](CN2CCN(c3ccccc3)CC2)CO1 (stereo in doubt) | 2000 | 110 | 1000 | 400 | 390 | – | – | –
COc1ccc(Br)cc1C1=N[C@@H](CN2CCN(c3ccccc3)CC2)[C@@H](C)O1 (stereo in doubt) | 480 | 18000 | 10000 | 21000 | 3300 | – | – | –
c1ccc(C2=NC[C@H](CN3CCN(c4ccccc4)CC3)N2)cc1 (stereo in doubt) | – | 10000 | 9000 | 14000 | – | – | – | –
c1ccc(C2=N[C@@H](CN3CCN(c4ccccc4)CC3)CS2)cc1 (stereo in doubt) | 4500 | 720 | 1200 | 1100 | 1200 | – | – | –
C[C@@H]1OC(c2ccccc2)=N[C@H]1CN1CCN(c2ccccc2)CC1 (stereo in doubt) | 2000 | 320 | 710 | 820 | 440 | – | – | –
c1ccc(C2=N[C@@H](CN3CCN(c4ccccc4)CC3)CO2)cc1 (stereo in doubt) | 4000 | 330 | 690 | 690 | 410 | – | – | –
c1ccc(C2=N[C@@H](CN3CCN(c4ccccc4)CC3)CO2)cc1 (stereo in doubt; 4a) | 9700 | 1100 | 3300 | 1700 | 340 | – | – | –
C[C@@H]1OC(c2ccccc2)=N[C@H]1CN1CCN(c2ccccc2)CC1 (stereo in doubt; 4b) | 20000 | 1900 | 2700 | 3200 | 700 | – | – | –
COc1ccc(Br)cc1C1=N[C@@H](CN2CCN(c3ccccc3)CC2)CO1 (stereo in doubt; 4c) | 9000 | 900 | 5200 | 2200 | 1600 | – | – | –
COc1ccc(Br)cc1C1=N[C@@H](CN2CCN(c3ccccc3)CC2)[C@@H](C)O1 (stereo in doubt; 4d) | 3500 | 2400 | 2500 | 3700 | 290 | – | – | –
c1ccc(C2=NC[C@H](CN3CCN(c4ccccc4)CC3)N2)cc1 (stereo in doubt; 4e) | 12000 | 11000 | 7100 | – | – | 10000 | 870 | –
c1ccc(C2=N[C@@H](CN3CCN(c4ccccc4)CC3)CS2)cc1 (stereo in doubt; 4f) | 16000 | 1100 | – | 1500 | 1800 | – | – | 1200
